Test results: ChEMBL document CHEMBL1135864, “Novel amide-based inhibitors of inosine 5'-monophosphate dehydrogenase” (Bioorg Med Chem Lett, 2002)

Experiments:
[1] = biological target: T1, Inosine-5'-monophosphate dehydrogenase 2 (Homo sapiens, UniProt P12268); experiment: Inhibitory activity of compound was evaluated against the Inosine-5'-monophosphate dehydrogenase 2
Summary of the method: (§1)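 Human type II IMPDH expressed in and purified from E. coli, used at 40 nM. Buffer was 0.1 M Tris, 0.1 M KCl, 3 mM EDTA pH 8.0 with 2 mM DTT and 400 µM IMP. Compounds were added from DMSO (final 2.5%), and the reaction was started with NAD (final 400 µM). After 2 h at 25 °C, NADH absorbance was read at 340 nm. IC50 was taken from a four-parameter logistic fit.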

CCRF-CEM [2] = experiment: Inhibition of human T-lymphoblast CEM cell (ATCC) proliferation; At this concentration no inhibition was observed; format: functional, cell-based
CCRF-CEM [3] = experiment: The human T-lymphoblast CEM cell (ATCC) proliferation inhibitory activity was determined; format: functional, cell-based
Summary of the method: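 CEM human T-lymphoblasts were grown in RPMI 1640 with 10% heat-inactivated FBS and penicillin/streptomycin, then seeded at 3000 cells/well with 0.5% DMSO. Compounds were tested in triplicate, top final concentration 10 uM, in 3-fold serial dilutions, for 72 h at 5% CO2. Viability was read by Alamar Blue (10% v/v, final 5 h), fluorescence ex/em 530/590 nm.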

[4] = biological target: T1, Inosine-5'-monophosphate dehydrogenase 2; experiment: Inhibitory activity of compound was evaluated against the inosine monophosphate dehydrogenase -II (IMPDH-II) enzyme; summary of the method: as §1
[5] = biological target: Inosine-5'-monophosphate dehydrogenase 1 (Homo sapiens, UniProt P20839); experiment: Inhibitory activity of compound was evaluated against the Inosine-5'-monophosphate dehydrogenase 1
Inosine-5'-monophosphate dehydrogenase 1, sequence (P20839 whole entry): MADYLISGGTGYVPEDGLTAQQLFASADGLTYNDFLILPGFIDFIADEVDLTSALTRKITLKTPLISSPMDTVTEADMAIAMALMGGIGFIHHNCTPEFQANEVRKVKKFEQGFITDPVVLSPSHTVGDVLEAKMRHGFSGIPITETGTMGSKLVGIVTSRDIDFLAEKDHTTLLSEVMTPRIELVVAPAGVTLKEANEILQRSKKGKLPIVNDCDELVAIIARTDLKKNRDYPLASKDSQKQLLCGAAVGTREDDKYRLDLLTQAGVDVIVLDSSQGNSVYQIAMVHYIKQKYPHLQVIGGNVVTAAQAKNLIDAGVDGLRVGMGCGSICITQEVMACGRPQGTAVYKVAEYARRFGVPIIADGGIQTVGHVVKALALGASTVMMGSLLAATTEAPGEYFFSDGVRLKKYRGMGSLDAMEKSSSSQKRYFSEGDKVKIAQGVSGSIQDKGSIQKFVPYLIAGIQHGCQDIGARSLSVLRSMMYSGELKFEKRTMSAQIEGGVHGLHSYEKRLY

Compound | IC50 [1] | IC50 (CCRF-CEM [2]) | IC50 (CCRF-CEM [3]) | IC50 [4] | IC50 [5]
COc1cc(NC(=O)/C=C/c2ccc3ccccc3n2)ccc1-c1cnco1 | 630 nM | > 1000 nM |  |  | 
COc1cc(NC(=O)/C=C/c2ccc(C)cc2)ccc1-c1cnco1 | 210 nM | > 1000 nM |  |  | 
COc1cc(NC(=O)/C=C/c2cccc(F)c2)ccc1-c1cnco1 | 200 nM | > 1000 nM |  |  | 
COc1cc(NC(=O)/C=C/c2ccc(F)cc2)ccc1-c1cnco1 | 120 nM | > 1000 nM |  |  | 
COc1ccccc1/C=C\C(=O)Nc1ccc(-c2cnco2)c(OC)c1 | 960 nM | > 1000 nM |  |  | 
COc1cc(NC(=O)/C=C/c2cccs2)ccc1-c1cnco1 | 66 nM | > 1000 nM |  |  | 
COc1cc(NC(=O)/C=C/c2ccco2)ccc1-c1cnco1 | 28 nM |  | 6600 nM |  | 
COc1cc(NC(=O)Nc2cccc(C)c2)ccc1-c1cnco1 |  | > 1000 nM |  |  | 
COc1cc(NC(=O)/C=C/c2cccc(Cl)c2)ccc1-c1cnco1 | 300 nM | > 1000 nM |  |  | 
COc1cc(NC(=O)c2ccc3c(c2)OCO3)ccc1-c1cnco1 | 330 nM | > 1000 nM |  |  | 
COc1cc(NC(=O)/C=C/c2ccc(Cl)cc2)ccc1-c1cnco1 | 230 nM | > 1000 nM |  |  | 
COc1cc(NC(=O)/C=C/c2c[nH]c3ccccc23)ccc1-c1cnco1 | 410 nM | > 1000 nM |  |  | 
COc1cc(NC(=O)c2ccc(C(C)(C)C)o2)ccc1-c1cnco1 | 130 nM | > 1000 nM |  |  | 
COc1cc(NC(=O)c2occc2C)ccc1-c1cnco1 | > 1000 nM | > 1000 nM |  |  | 
COc1ccccc1/C=C/C(=O)Nc1ccc(-c2cnco2)c(OC)c1 | 110 nM | > 1000 nM |  |  | 
COc1cc(NC(=O)/C=C/c2cccc(C)c2)ccc1-c1cnco1 | 590 nM | > 1000 nM |  |  | 
COc1cc(NC(=O)/C=C/c2c(C)cc(F)cc2C)ccc1-c1cnco1 | 75 nM | > 1000 nM |  |  | 
COc1cc(NC(=O)c2cc(C)c(C)o2)ccc1-c1cnco1 | 540 nM | > 1000 nM |  |  | 
COc1cc(NC(=O)c2ccc(C)s2)ccc1-c1cnco1 | 110 nM |  | 8800 nM |  | 
COc1cc(NC(=O)/C=C/c2ccncc2)ccc1-c1cnco1 | 57 nM |  | 8700 nM |  | 
COc1cc(NC(=O)/C=C/c2cccnc2)ccc1-c1cnco1 | 210 nM | > 1000 nM |  |  | 

The next lines start with the values.

IC50 [1] | IC50 (CCRF-CEM [2]) | IC50 (CCRF-CEM [3]) | IC50 [4] | IC50 [5] | Compound
870 nM | > 1000 nM |  |  |  | COc1cc(NC(=O)c2ccc(-c3ccccn3)s2)ccc1-c1cnco1
73 nM | > 1000 nM |  |  |  | COc1cc(NC(=O)/C=C/c2ccccc2)ccc1-c1cnco1
170 nM | > 1000 nM |  |  |  | COc1cc(NC(=O)c2cc3ccccc3s2)ccc1-c1cnco1
60 nM | > 1000 nM |  |  |  | COc1cc(NC(=O)/C=C/c2ccccc2Cl)ccc1-c1cnco1
740 nM | > 1000 nM |  |  |  | COc1cc(NC(=O)/C=C/c2ccccc2F)ccc1-c1cnco1
630 nM | > 1000 nM |  |  |  | COc1cc(NC(=O)c2ccc3[nH]ccc3c2)ccc1-c1cnco1
 | > 1000 nM |  | 630 nM |  | COc1cc(NC(=O)c2ccccc2)ccc1-c1cnco1
35 nM | > 1000 nM |  |  |  | COc1cc(NC(=O)/C=C/c2ccccc2C)ccc1-c1cnco1
2500 nM | > 1000 nM |  |  |  | COc1cc(NC(=O)c2ccco2)ccc1-c1cnco1
130 nM |  | 7700 nM |  |  | COc1cc(NC(=O)c2cc3ccccc3n2C)ccc1-c1cnco1
260 nM | > 1000 nM |  |  |  | COc1cc(NC(=O)c2ccc(C)c(C)c2)ccc1-c1cnco1
140 nM | > 1000 nM |  |  |  | COc1cc(NC(=O)c2cc3ccccn3c2)ccc1-c1cnco1
> 1000 nM | > 1000 nM |  |  |  | COc1cc(NC(=O)c2[nH]nc3ccccc23)ccc1-c1cnco1
210 nM | > 1000 nM |  |  |  | COc1cc(NC(=O)c2cc3ccccc3o2)ccc1-c1cnco1
890 nM | > 1000 nM |  |  |  | COc1cc(NC(=O)c2cccn2C)ccc1-c1cnco1
110 nM | > 1000 nM |  |  | > 1000 nM | COc1cc(NC(=O)c2cc3ccccc3[nH]2)ccc1-c1cnco1
970 nM | > 1000 nM |  |  |  | COc1cc(NC(=O)Cc2ccccc2)ccc1-c1cnco1
> 3000 nM | > 1000 nM |  |  |  | COc1cc(NC(=O)c2c[nH]c3ccccc23)ccc1-c1cnco1
810 nM | > 1000 nM |  |  |  | COc1cc(NC(=O)c2cccs2)ccc1-c1cnco1
